Source: ChEMBL document CHEMBL1287652, “QSAR modeling, synthesis and bioassay of diverse leukemia RPMI-8226 cell line active agents” (2010)

Tests used:
Assay type in all cases: functional
U-251 = assay: Antitumor activity against human U251 cells after 48 hrs by sulforhodamine B assay; conditions: U-251, 48 h
How it was run: (§1)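 Cells grown in RPMI-1640 with 5% FBS and 2 mM glutamine, plated and preincubated 24 h; time-zero plates TCA-fixed. Five-level serial dilutions added, 48 h at 37 °C. TCA fixation, SRB staining, absorbance 515 nm. GI50 derived from [(Ti−Tz)/(C−Tz)]×100 = 50; TGI is concentration giving 100% growth inhibition.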

SN12C = assay: Antitumor activity against human SN12C cells after 48 hrs by sulforhodamine B assay
How it was run: (§2)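 Cells were cultured in RPMI-1640 (5% FBS, 2 mM L-glutamine), pre-incubated for 24 h with time-zero plates TCA-fixed, then exposed for 48 h to five serial dilutions. The SRB read-out at 515 nm used time-zero, control and test absorbances. GI50 solves [(Ti−Tz)/(C−Tz)]×100 = 50 (net protein increase). TGI is the concentration giving 100% growth inhibition.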

M14 = assay: Antitumor activity against human M14 cells after 48 hrs by sulforhodamine B assay; conditions: M14, 48 h
How it was run: (§3)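 Cells were grown in RPMI-1640 with 5% FBS and 2 mM L-glutamine, plated at 5000–40,000 cells/well, and preincubated for 24 h. A time-zero plate was TCA-fixed. Compounds were added from DMSO stock at five concentrations for 48 h at 37 °C. Cells were fixed with TCA (adherent 10%, suspension 16%) and stained with SRB, and A515 was read. GI50 and TGI were calculated from Tz, control and test absorbances.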

SF-539 = assay: Antitumor activity against human SF539 cells after 48 hrs by sulforhodamine B assay; conditions: SF-539, 48 h; how it was run: as §2
T47D = assay: Antitumor activity against human T47D cells after 48 hrs by sulforhodamine B assay; how it was run: as §1
K562 = assay: Antitumor activity against human K562 cells after 48 hrs by sulforhodamine B assay; conditions: K562, 48 h; how it was run: as §3
MDA-MB-435 = assay: Antitumor activity against human MDA-MB-435 cells after 48 hrs by sulforhodamine B assay; conditions: MDA-MB-435, 48 h; how it was run: as §3
TK-10 = assay: Antitumor activity against human TK10 cells after 48 hrs by sulforhodamine B assay; conditions: TK-10, 48 h; how it was run: as §1
NCI-H322M = assay: Antitumor activity against human NCI-H322M cells after 48 hrs by sulforhodamine B assay; how it was run: as §2
OVCAR-5 = assay: Antitumor activity against human OVCAR5 cells after 48 hrs by sulforhodamine B assay; conditions: OVCAR-5, 48 h; how it was run: as §2
NCI-H226 = assay: Antitumor activity against human NCI-H226 cells after 48 hrs by sulforhodamine B assay; conditions: NCI-H226, 48 h; how it was run: as §2
[1] = Antitumor activity against human […] cells at 10 uM after 48 hrs by sulforhodamine B assay relative to control; conditions: values are per cent of control
How it was run: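 NCI panel lines were grown in RPMI-1640 with 5% FBS and 2 mM L-glutamine and seeded at 5000–40,000 cells/well according to doubling time. After 24 h at 37 °C, 5% CO2, one dose from a DMSO stock was added for 48 h. Cells were TCA-fixed (10% final adherent, 16% suspension), SRB-stained and read at 515 nm. Percent growth is relative to untreated control.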

HOP-92 = assay: Antitumor activity against human HOP92 cells after 48 hrs by sulforhodamine B assay; conditions: HOP-92, 48 h; how it was run: as §3
UO-31 = assay: Antitumor activity against human UO31 cells after 48 hrs by sulforhodamine B assay; conditions: UO-31, 48 h; how it was run: as §1
BT-549 = assay: Antitumor activity against human BT549 cells after 48 hrs by sulforhodamine B assay; conditions: BT-549, 48 h; how it was run: as §3
[2] = Antitumor activity against human Hs 578T cells after 48 hrs by sulforhodamine B assay; how it was run: as §3
NCI-H522 = assay: Antitumor activity against human NCI-H522 cells after 48 hrs by sulforhodamine B assay; conditions: NCI-H522, 48 h; how it was run: as §2
UACC-257 = assay: Antitumor activity against human UACC257 cells after 48 hrs by sulforhodamine B assay; conditions: UACC-257, 48 h; how it was run: as §1
HOP-62 = assay: Antitumor activity against human HOP62 cells after 48 hrs by sulforhodamine B assay; conditions: HOP-62, 48 h; how it was run: as §3
RXF 393 = assay: Antitumor activity against human RXF393 cells after 48 hrs by sulforhodamine B assay; conditions: RXF 393, 48 h; how it was run: as §2
HCT-15 = assay: Antitumor activity against human HCT15 cells after 48 hrs by sulforhodamine B assay; conditions: HCT-15, 48 h; how it was run: as §3
DU-145 = assay: Antitumor activity against human DU145 cells after 48 hrs by sulforhodamine B assay; conditions: DU-145, 48 h; how it was run: as §3
SF-268 = assay: Antitumor activity against human SF268 cells after 48 hrs by sulforhodamine B assay; conditions: SF-268, 48 h; how it was run: as §2
CAKI-1 = assay: Antitumor activity against human Caki1 cells after 48 hrs by sulforhodamine B assay; conditions: CAKI-1, 48 h; how it was run: as §3
OVCAR-4 = assay: Antitumor activity against human OVCAR4 cells after 48 hrs by sulforhodamine B assay; conditions: OVCAR-4, 48 h; how it was run: as §2
786-0 = assay: Antitumor activity against human 786-0 cells after 48 hrs by sulforhodamine B assay; conditions: 786-0, 48 h; how it was run: as §3
[3] = Antitumor activity against human […] cells after 48 hrs by sulforhodamine B assay; conditions: RPMI-8226, 48 h; how it was run: as §2
SW-620 = assay: Antitumor activity against human SW620 cells after 48 hrs by sulforhodamine B assay; conditions: SW-620, 48 h; how it was run: as §1
ACHN = assay: Antitumor activity against human ACHN cells after 48 hrs by sulforhodamine B assay; how it was run: as §3
SR = assay: Antitumor activity against human SR cells after 48 hrs by sulforhodamine B assay; how it was run: as §2
SK-OV-3 = assay: Antitumor activity against human SKOV3 cells after 48 hrs by sulforhodamine B assay; conditions: SK-OV-3, 48 h; how it was run: as §2
LOX IMVI = assay: Antitumor activity against human LOXIMVI cells after 48 hrs by sulforhodamine B assay; how it was run: as §3

With `COc1ccc(NC(=O)Nc2ccccc2OCCCOc2ccccc2NC(=O)Nc2ccc(OC)cc2)cc1` as the compound, how does the GI50 (U-251) read?
Its GI50 is 3.7 µM.

And the TGI (U-251)?
Its TGI is 28.8 µM.

What about the GI50 (SN12C) of the same compound?
Its GI50 is over 100 µM.

And the TGI (SN12C)?
The TGI was over 100 µM.

What about the GI50 (M14) of the same compound?
Its GI50 is 45.7 µM.

What about the TGI (M14) of the same compound?
The TGI was over 100 µM.

What about the GI50 (SF-539) of the same compound?
Its GI50 is 3.4 µM.

And the TGI (SF-539)?
The TGI was over 100 µM.

What about the GI50 (T47D) of the same compound?
The GI50 was over 100 µM.

And the TGI (T47D)?
The TGI was over 100 µM.

What about the GI50 (K562) of the same compound?
The GI50 was 31.7 µM.

What about the TGI (K562) of the same compound?
The TGI was over 100 µM.

What about the GI50 (MDA-MB-435) of the same compound?
The GI50 was over 100 µM.

And the TGI (MDA-MB-435)?
The TGI was over 100 µM.

What about the GI50 (TK-10) of the same compound?
The GI50 was 4 µM.

What about the TGI (TK-10) of the same compound?
Its TGI is 49.7 µM.

And the GI50 (NCI-H322M)?
Its GI50 is over 100 µM.

What about the TGI (NCI-H322M) of the same compound?
The TGI was over 100 µM.

And the GI50 (OVCAR-5)?
Its GI50 is over 100 µM.

And the TGI (OVCAR-5)?
Its TGI is over 100 µM.

What about the GI50 (NCI-H226) of the same compound?
Its GI50 is over 100 µM.

And the TGI (NCI-H226)?
Its TGI is over 100 µM.

And the growth, % of control at 10 µM [1]?
Its growth, % of control at 10 µM is 77%.

And the GI50 (HOP-92)?
The GI50 was 2.7 µM.

And the TGI (HOP-92)?
Its TGI is 8.6 µM.

What about the GI50 (UO-31) of the same compound?
Its GI50 is over 100 µM.

What about the TGI (UO-31) of the same compound?
The TGI was over 100 µM.

And the GI50 (BT-549)?
Its GI50 is 1.5 µM.

What about the TGI (BT-549) of the same compound?
Its TGI is 29.2 µM.

And the GI50 [2]?
Its GI50 is over 100 µM.

What about the TGI [2] of the same compound?
The TGI was over 100 µM.

And the GI50 (NCI-H522)?
The GI50 was over 100 µM.

What about the TGI (NCI-H522) of the same compound?
Its TGI is over 100 µM.

And the GI50 (UACC-257)?
The GI50 was over 100 µM.

And the TGI (UACC-257)?
The TGI was over 100 µM.

What about the GI50 (HOP-62) of the same compound?
The GI50 was 3.3 µM.

And the TGI (HOP-62)?
Its TGI is 9.4 µM.

And the TGI (RXF 393)?
The TGI was over 100 µM.

What about the GI50 (HCT-15) of the same compound?
Its GI50 is over 100 µM.

What about the TGI (HCT-15) of the same compound?
The TGI was over 100 µM.

What about the GI50 (DU-145) of the same compound?
The GI50 was over 100 µM.

What about the TGI (DU-145) of the same compound?
The TGI was over 100 µM.

What about the GI50 (SF-268) of the same compound?
The GI50 was 7.3 µM.

And the TGI (SF-268)?
Its TGI is over 100 µM.

What about the GI50 (CAKI-1) of the same compound?
The GI50 was over 100 µM.

And the TGI (CAKI-1)?
The TGI was over 100 µM.

And the GI50 (OVCAR-4)?
Its GI50 is over 100 µM.

And the TGI (OVCAR-4)?
The TGI was over 100 µM.

And the TGI (786-0)?
Its TGI is over 100 µM.

What about the GI50 [3] of the same compound?
The GI50 was 58.3 µM.

And the TGI [3]?
Its TGI is over 100 µM.

And the GI50 (SW-620)?
Its GI50 is over 100 µM.

What about the TGI (SW-620) of the same compound?
The TGI was over 100 µM.

And the GI50 (ACHN)?
Its GI50 is over 100 µM.

And the TGI (ACHN)?
The TGI was over 100 µM.

What about the GI50 (SR) of the same compound?
Its GI50 is 0.2 µM.

And the TGI (SR)?
Its TGI is 4 µM.

And the GI50 (SK-OV-3)?
Its GI50 is 5 µM.

What about the TGI (SK-OV-3) of the same compound?
Its TGI is over 100 µM.

What about the GI50 (LOX IMVI) of the same compound?
Its GI50 is over 100 µM.

And the TGI (LOX IMVI)?
The TGI was over 100 µM.
